Experimental data from ChEMBL document CHEMBL4396929, “Discovery and development of substituted thiadiazoles as inhibitors of Staphylococcus aureus Sortase A” (Bioorg Med Chem, 2019).
Calls of active or inactive are those of the source. The calls are words filed in the database; no cut-off is given here.

Experiments:
[1] = test system: Escherichia coli; test: Growth inhibition of Escherichia coli CCUG 17620 measured after 18 to 24 hrs by broth microdilution assay; type: organism-based; settings: in vitro
[2] = test system: Staphylococcus aureus; test: Growth inhibition of Staphylococcus aureus CCUG 17621 measured after 18 to 24 hrs by broth microdilution assay; type: organism-based
[3] = test system: Staphylococcus aureus; test: Growth inhibition of Staphylococcus aureus CCUG 15915 measured after 18 to 24 hrs by broth microdilution assay; type: organism-based
[4] = molecular target: T1, Sortase A (Staphylococcus aureus) (UniProt Q9S446); test: Binding affinity to Staphylococcus aureus SrtA by ligand based 1D CPMG relaxation dispersion NMR analysis
T1 sequence (whole entry): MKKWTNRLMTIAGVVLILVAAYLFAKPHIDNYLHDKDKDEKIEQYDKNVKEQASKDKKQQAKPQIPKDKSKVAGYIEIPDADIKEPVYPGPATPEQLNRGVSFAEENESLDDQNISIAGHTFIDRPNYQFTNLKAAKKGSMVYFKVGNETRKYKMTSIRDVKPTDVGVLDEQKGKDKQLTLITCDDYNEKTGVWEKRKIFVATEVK
Summary of the method: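 Ligand-observed 1D NMR: spectrum of ligand alone, then ligand with SrtA, acquired after a delay acting as a T2 filter. Binding is scored as a drop in ligand signal intensity.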

[5] = molecular target: T1, Sortase A (Staphylococcus aureus); test: Inhibition of recombinant Staphylococcus aureus wild type truncated C-terminal His6 tagged Srt A at 200 uM using Abz-Leu-Pro-Glu-Thr-Gly-Lys(Dnp)-NH2 as substrate preincubated for 6.3 hrs followed by substrate addition measured after 60 mins by FRET assay relative to control
[6] = molecular target: T1, Sortase A (Staphylococcus aureus); test: Inhibition of recombinant Staphylococcus aureus wild type truncated C-terminal His6 tagged Srt A at 200 uM using Abz-Leu-Pro-Glu-Thr-Gly-Lys(Dnp)-NH2 as substrate preincubated for 15 mins followed by substrate addition measured after 60 mins by FRET assay relative to control
Summary of the method: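 FRET read-out: cleavage of the internally quenched substrate relieves Dnp quenching of the Abz fluorophore, and the resulting fluorescence reports SrtA activity. Compound at 200 µM, 15 min preincubation with enzyme. Inhibition reported as mean ± SD, n = 3.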

[7] = molecular target: T2, Sortase A (Staphylococcus aureus, UniProt Q9S446); test: Inhibition of recombinant Staphylococcus aureus wild type truncated C-terminal His6 tagged Srt A using Abz-Leu-Pro-Glu-Thr-Gly-Lys(Dnp)-NH2 as substrate preincubated for 15 mins followed by substrate addition measured after 60 mins by FRET assay
T2 sequence (Q9S446 whole entry): T1 sequence (whole entry)

[8] = molecular target: T2, Sortase A; test: (§1) Inhibition of recombinant Staphylococcus aureus wild type truncated C-terminal His6 tagged Srt A using Abz-Leu-Pro-Glu-Thr-Gly-Lys(Dnp)-NH2 as substrate preincubated for 30 mins followed by substrate addition measured after 60 mins by FRET assay in presence of 0.5 mM reducing agent, DTT
[9] = molecular target: T1, Sortase A (Staphylococcus aureus); test: as §1
[10] = molecular target: T1, Sortase A (Staphylococcus aureus); test: Covalent ligand binding to recombinant Staphylococcus aureus wild type truncated C-terminal His6 tagged SrtA assessed as enzyme modifications by measuring aminothiadiazolyl-thio (+130.96119 Da, +C2HN3S2) and nitrobenzyl-thio (+167.00410, +C7H5NO2S) fragments at 200 uM by LCMS analysis
[11] = molecular target: T1, Sortase A (Staphylococcus aureus); test: Covalent ligand binding to recombinant Staphylococcus aureus wild type truncated C-terminal His6 tagged SrtA assessed as enzyme modifications by measuring nicotinamido-thiadiazolyl thio (+235.98265 Da, +C8H4N4OS2) and nitrobenzyl-thio (+167.00410, +C7H5NO2S) fragments at 200 uM by LCMS analysis
[12] = molecular target: T1, Sortase A (Staphylococcus aureus); test: Irreversible ligand binding to Staphylococcus aureus SrtA using (Abz-Leu-Pro-Glu-Thr-Gly-Lys(Dnp)-NH2 as substrate by competitive binding based 1D CPMG relaxation dispersion NMR analysis
Summary of the method: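 Ligand-observed CPMG competition: the ligand–SrtA sample is challenged with a known binder for the same site. Signal recovery indicates displacement and reversible binding; no recovery indicates irreversible binding.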

[13] = molecular target: T2, Sortase A; test: Inhibition of recombinant Staphylococcus aureus wild type truncated C-terminal His6 tagged Srt A using Abz-Leu-Pro-Glu-Thr-Gly-Lys(Dnp)-NH2 as substrate preincubated for 30 mins followed by substrate addition measured after 60 mins by FRET assay
[14] = molecular target: T1, Sortase A (Staphylococcus aureus); test: Reversible ligand binding to Staphylococcus aureus SrtA using (Abz-Leu-Pro-Glu-Thr-Gly-Lys(Dnp)-NH2 as substrate by NMR competitive displacement analysis
Summary of the method: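 Ligand-observed CPMG NMR uses a delay acting as a T2 filter. Spectra are taken of the ligand alone, then after SrtA is added, then after a known binder is added to compete for the site. Recovery of the ligand signal marks reversible, competitive binding.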

[15] = molecular target: T1, Sortase A (Staphylococcus aureus); test: Inhibition of recombinant Staphylococcus aureus wild type truncated C-terminal His6 tagged Srt A at 167 uM using Abz-Leu-Pro-Glu-Thr-Gly-Lys(Dnp)-NH2 as substrate preincubated for 15 mins followed by substrate addition measured after 60 mins by FRET assay relative to control
Summary of the method: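 FRET activity assay with an internally quenched substrate. Cleavage by SrtA separates the Abz donor from the Dnp quencher, and the increase in fluorescence is read. Compound at 167 µM with 15 min incubation. Percent inhibition is given as mean ± SD, n = 2.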

[16] = molecular target: T1, Sortase A (Staphylococcus aureus); test: Binding affinity to Staphylococcus aureus 15N-labeled SrtA by protein based 2D SOFAST-HMQC NMR analysis

| Structure (SMILES) | inhibition [6] [%] | Activity [4] | IC50 [7] [µM] | other results |
| --- | --- | --- | --- | --- |
| FC(F)(F)c1ccnc(Sc2nc[nH]n2)n1 | – | – | 19 | – |
| CCSc1c(S)cnn(-c2ccccc2)c1=O | – | – | 3 | – |
| O=[N+]([O-])c1ccc(CSc2nnc(N3CCOCC3)s2)cc1 | 104 | Active | 9 | – |
| Nc1nnc(SCc2cccc([N+](=O)[O-])c2)s1 | 11 | Active | 521 | MIC [1]: > 256 µg/mL; MIC [2]: > 256 µg/mL; MIC [3]: > 256 µg/mL |
| O=c1c(O)c(-c2ccc(O)cc2O)oc2cc(O)cc(O)c12 [MORIN] | – | – | – | IC50 [8]: 19 µM |
| CC(=O)Nc1nnc(SCc2ccc([N+](=O)[O-])cc2)s1 | 94 | Active | 127 | – |
| N#Cc1ccccc1CSc1nnc(N)s1 | 1 | Active | 1740 | MIC [1]: > 256 µg/mL; MIC [2]: > 256 µg/mL; MIC [3]: > 256 µg/mL |
| Nc1nnc(SCc2ccc([N+](=O)[O-])cc2)s1 | 101 | Active | 26 | MIC [1]: > 256 µg/mL; MIC [2]: > 256 µg/mL; MIC [3]: > 256 µg/mL; inhibition [9]: inactive; Activity [10]: Active |
| O=C(Nc1nnc(SCc2ccc([N+](=O)[O-])cc2)s1)c1ccncc1 | 99 | inactive | 42 | – |
| O=[N+]([O-])c1ccc(CSc2nnc(N3CCNCC3)s2)cc1 | 80 | Active | 71 | – |
| O=C(Nc1nnc(SCc2ccc([N+](=O)[O-])cc2)s1)c1cccnc1 | 100 | inactive | 3.8 | inhibition [9]: inactive; Activity [11]: Active |
| CC(C)n1c(S)nc2c1c(=O)n(C)c(=O)n2C | – | – | 50 | Activity [12]: Active |
| Nc1nnc(Sc2ccc([N+](=O)[O-])c3nonc23)s1 | – | Active | 6 to 6.2 | Activity [14]: Active; inhibition [9]: inactive; inhibition [15]: 101%; Activity [16]: Active |

Now from value to molecule, other results behind:

| inhibition [6] [%] | Structure (SMILES) | Activity [4] | IC50 [7] [µM] | other results |
| --- | --- | --- | --- | --- |
| 27 | O=[N+]([O-])c1cccc(CSc2nnc(N3CCNCC3)s2)c1 | inactive | – | MIC [1]: > 256 µg/mL; MIC [2]: > 256 µg/mL; MIC [3]: > 256 µg/mL; inhibition [5]: 38% |
| 13 | O=C(Nc1nnc(SCc2cccc([N+](=O)[O-])c2)s1)c1cccnc1 | – | – | – |
| 29 | O=[N+]([O-])c1cccc(CSc2nnc(N3CCOCC3)s2)c1 | Active | – | MIC [1]: > 256 µg/mL; MIC [2]: > 256 µg/mL; MIC [3]: > 256 µg/mL |
| 2 | N#Cc1ccc(CSc2nnc(N)s2)cc1 | inactive | – | – |
| 0 | Nc1nnc(SCc2ccccc2)s1 | inactive | – | – |
| 25 | Nc1nnc(Sc2ccccc2)s1 | inactive | – | – |
| 19 | O=[N+]([O-])c1cccc(CSc2nnc(Br)s2)c1 | – | – | – |
| 8 | O=C(Nc1nnc(SCc2cccc([N+](=O)[O-])c2)s1)c1ccncc1 | Active | – | MIC [1]: > 256 µg/mL; MIC [2]: > 256 µg/mL; MIC [3]: > 256 µg/mL |
| 5 | Nc1nnc(SCc2ccc(F)cc2)s1 | inactive | – | – |
| 18 | CC(=O)Nc1nnc(SCc2cccc([N+](=O)[O-])c2)s1 | – | – | MIC [1]: > 256 µg/mL; MIC [2]: > 256 µg/mL; MIC [3]: > 256 µg/mL |
| 13 | Nc1nnc(SCCc2cccc([N+](=O)[O-])c2)s1 | inactive | – | – |
| 6 | O=C(Nc1nnc(SCc2cccc([N+](=O)[O-])c2)s1)c1ccco1 | – | – | – |
| 35 | Nc1nnc(Sc2ccc([N+](=O)[O-])cc2)s1 | inactive | – | IC50 [13]: Not Active |
| 37 | O=[N+]([O-])c1cccc(CSc2nnc(Nc3cccnc3)s2)c1 | – | – | – |
| 13 | Nc1nnc(SCc2ccc3ccccc3c2)s1 | – | – | – |
